A short description of data set [1]: Selectivity ratio of IC50 for human HT-29 cells to MIC for Staphylococcus aureus ATCC 29213. Type of data set: functional. The procedure, abridged: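 Ratio of HT-29 IC50 (MTT assay, 24 h exposure) to MIC against S. aureus ATCC 29213 (CLSI broth microdilution, 24 h, 37 °C).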
The subject of data set [2] is Staphylococcus lugdunensis. Kind of data set: Antibacterial activity against Staphylococcus lugdunensis isolate NTUH after 24 hrs by broth microdilution method. Type of data set: functional.
The test system of data set [3] is Staphylococcus aureus. The experiment in a line: Antibacterial activity against methicillin-resistant Staphylococcus aureus ATCC 33592 infected in C57BL/6 mouse assessed as mouse survival time at 30 mg/kg, ip administered 1 hr post infection. The data set is classed as functional. The note with it: route intraperitoneal. The procedure, abridged: (§1)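 Female C57BL/6 mice, N = 5 per group, were infected ip with a 100% lethal dose of MRSA, 7 × 10⁷ CFU in 0.3 ml PBS. At 1 h they received one ip dose of 30 mg/kg in vehicle (40% PEG-400, 10% […], 10% DMSO in normal saline). Body weight and morbidity were recorded daily for 7 days. Mice were sacrificed on significant morbidity, including 20% weight loss.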

The subject of data set [4] is Mus musculus. The experiment in a line: Toxicity in C57BL/6 mouse infected with methicillin-resistant Staphylococcus aureus ATCC 33592 assessed as mortality at 30 mg/kg, ip administered 1 hr post infection. Type of data set: organism-based. Also on record: dose 30 mg/kg, route intraperitoneal. The note with it: in vivo. The procedure, abridged: as §1
The subject of a further data set is HT-29. Kind of data set: Antiproliferative activity against human HT-29 cells after 24 hrs by MTT assay. Type of data set: cell-based. To be noted: HT-29, 24 h. The procedure, abridged: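 HT-29 human colon adenocarcinoma cells seeded at 1 × 10⁴ cells/well in RPMI 1640 with 10% FBS and 10 µg/mL gentamicin, left overnight at 37 °C, 5% CO₂. Medium then replaced with medium holding test agents (final DMSO 0.1%; DMSO-only controls), at least 6 wells per condition, for 24 h. Viability read by MTT (0.5 mg/mL, 2 h, 37 °C), DMSO solubilization, absorbance 570 nm.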
A general note: Tetrazolium assays rely on reduction of a dye to a coloured formazan, in cell work by metabolically active cells.

For data set [5], the system named is Staphylococcus intermedius. The experiment in a line: Antibacterial activity against Staphylococcus intermedius ATCC 29663 after 24 hrs by broth microdilution method. The data set is classed as functional. To be noted: ATCC 29663, 24 h. A general note: Broth dilution looks for growth in wells or tubes with falling amounts of substance.
Data set [6] has as its system Staphylococcus aureus. Kind of data set: Bactericidal activity against Staphylococcus aureus ATCC 29213 assessed as decrease in bacterial count at 8 times compound MIC after 24 hrs by time-kill assay. The data set is classed as functional. Further details: scale not given: the % may be the effect or the level left. The procedure, abridged:
(§2)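 S. aureus ATCC 29213 at 5 × 10⁵ CFU/mL in CAMHB exposed to test agents at 2-, 4- and 8-fold MIC, in triplicate. DMSO-matched medium served as control. At successive times, aliquots serially diluted in PBS and plated on LB agar (37 °C, 16 h). Counts given as CFU/mL, mean ± SD (n = 3); 99.9% killing used as reference.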

Data set [7] relates to Mus musculus. Kind of data set: Toxicity in C57BL/6 mouse infected with methicillin-resistant Staphylococcus aureus ATCC 33592 assessed as weight loss at 30 mg/kg, ip administered 1 hr post infection measured on day 3 to 6 post infection. Type of data set: organism-based. Further details: dose 30 mg/kg, route intraperitoneal. The note with it: in vivo. The procedure, abridged: as §1

Data set [8] deals with Staphylococcus aureus. The experiment in a line: Bactericidal activity against Staphylococcus aureus ATCC 29213 assessed as decrease in bacterial count at 2 to 8 times compound MIC by time-kill assay. The data set is classed as functional, organism-based. To be noted: TDE = time-dependent effect. The procedure, abridged: as §2
Data set [9] has as its system Mus musculus. Kind of data set: Toxicity in C57BL/6 mouse infected with methicillin-resistant Staphylococcus aureus ATCC 33592 assessed as weight loss at 30 mg/kg, ip administered 1 hr post infection measured on day 1 post infection. The data set is classed as organism-based. Also on record: dose 30 mg/kg, route intraperitoneal. To be noted: in vivo. The procedure, abridged:
as §1

The subject of data set [10] is Staphylococcus epidermidis. The experiment in a line: Antibacterial activity against Staphylococcus epidermidis ATCC 35984 after 24 hrs by broth microdilution method. The data set is classed as functional. To be noted: RP62A.
Data set [11] has as its system Staphylococcus aureus. The experiment in a line: Antibacterial activity against Staphylococcus aureus assessed as log decrease in bacterial CFU at 32 ug/ml after 24 hrs. The data set is classed as functional.
For data set [12], the system named is Staphylococcus aureus. The experiment in a line: Antibacterial activity against Staphylococcus aureus ATCC 29213 after 24 hrs by broth microdilution method. To be noted: ATCC 29213, 24 h. The data set is classed as functional.
Data set [13] has as its system Mus musculus. The experiment in a line: Toxicity in C57BL/6 mouse infected with methicillin-resistant Staphylococcus aureus ATCC 33592 assessed as lethargy at 30 mg/kg, ip administered 1 hr post infection. The data set is classed as organism-based. Also on record: dose 30 mg/kg, route intraperitoneal. To be noted: in vivo. The procedure, abridged:
as §1

The test system of data set [14] is Mus musculus. The experiment in a line: Toxicity in C57BL/6 mouse infected with methicillin-resistant Staphylococcus aureus ATCC 33592 assessed as decrease in body temperature at 30 mg/kg, ip administered 1 hr post infection. Type of data set: organism-based. To be noted: in vivo. Further details: dose 30 mg/kg, route intraperitoneal. The procedure, abridged:
as §1

Data set [15] relates to Mus musculus. The experiment in a line: Toxicity in C57BL/6 mouse infected with methicillin-resistant Staphylococcus aureus ATCC 33592 assessed as weight loss at 30 mg/kg, ip administered 1 hr post infection. Type of data set: organism-based. Further details: dose 30 mg/kg, route intraperitoneal. The note with it: in vivo. The procedure, abridged:
as §1

The structures appear in SMILES notation. ≈ marks a conversion by molar mass, not a printed value. Some results are limits rather than exact numbers.

The term MIC denotes the smallest concentration in the dilution series that meets the test's criterion for growth inhibition. The term IC50 denotes the concentration at which inhibition is half-maximal. For the molecule `NS(=O)(=O)Nc1ccc(-n2nc(C(F)(F)F)cc2-c2c3ccccc3cc3ccccc23)cc1`, the Ratio in data set [1] is reported as 40. In addition, the MIC in data set [2] was found to be 4 µg/mL (≈ 8.29 µM); in data set [5], 0.5 µg/mL (≈ 1.04 µM); in data set [10], 1 µg/mL (≈ 2.07 µM). In addition, the Survival in the data set on Staphylococcus aureus [3] is 7 days. In addition, the Activity result in the data set on Mus musculus [4] is “Toxic”; in the data set with Staphylococcus aureus [6], 99.99%; in the data set with Mus musculus [7], “Non-toxic”; in the data set on Staphylococcus aureus [8], “tde”; in the data set on Mus musculus [9], “Toxic”. In addition, the IC50 in the data set with HT-29 was 20 µg/mL (≈ 41.5 µM).
Regarding `Cc1ccc(-c2cc(C(F)(F)F)nn2-c2ccc(S(N)(=O)=O)cc2)cc1` [CELECOXIB], in the data set with Staphylococcus aureus [11], the FC amounted to 6. The Ratio in data set [1] came out at 0.6. In addition, in the data set on HT-29, the midpoint of inhibition, the IC50, lay at 18 µg/mL (≈ 47.2 µM). Besides, the figures for the MIC (in the data set with Staphylococcus aureus [12]; in [10]) were 32 µg/mL (≈ 83.9 µM) and 16 µg/mL (≈ 42 µM), respectively.
As for `NS(=O)(=O)Nc1ccc(-n2nc(C(F)(F)F)cc2-c2ccc3c(ccc4ccccc43)c2)cc1`, the Ratio in [1] stood at 12. Moreover, the MIC was determined as 2 µg/mL (≈ 4.15 µM) in data set [2], 1 µg/mL (≈ 2.07 µM) in data set [5], 1 µg/mL (≈ 2.07 µM) in the data set on Staphylococcus aureus [12] and 2 µg/mL (≈ 4.15 µM) in data set [10]. Moreover, in the data set with Staphylococcus aureus [3], the Survival result is “<=2 day”. Also, the Activity entry was “Toxic” in the data set with Mus musculus [13]; “Toxic” in the data set on Mus musculus [14]; 99.91% in the data set on Staphylococcus aureus [6]; greater than 20% in the data set with Mus musculus [15]; “tde” in the data set on Staphylococcus aureus [8].

(Values after ChEMBL document CHEMBL2057145, “Development of novel antibacterial agents against methicillin-resistant Staphylococcus aureus” (Bioorg Med Chem, 2012).)
